Data as given in ChEMBL document CHEMBL2086359, “Tormentic acid derivatives: synthesis and apoptotic activity” (Eur J Med Chem, 2012).
Activity calls are given as the source filed them. The calls are words filed in the database; no cut-off is given here.

What was measured:
[1] = Cytotoxicity against human 518A2 cells after 96 hrs by SRB assay; assay type: functional, cell-based
Procedure, shortened: (§1)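 Monolayer cultures kept in RPMI 1640 with 10% heat-inactivated FBS and penicillin/streptomycin at 37 °C, 5% CO2. Exponentially growing cells were seeded and treated 24 h later with serial dilutions (0–30 µM) for 96 h, with DMSO or DMF at most 0.5% final. Cells were fixed with 10% TCA at 4 °C and stained with 0.4% SRB for about 30 min. Plates were washed with 1% acetic acid and the dye dissolved in 10 mM Tris base. Absorbance was read at 570 nm and survival taken relative to untreated controls. IC50 was estimated from dose–response curves, averaged from at least 5 independent experiments.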

8505C [2] = assay: Cytotoxicity against human 8505C cells after 96 hrs by SRB assay; assay type: functional, cell-based; procedure, shortened: as §1
[3] = Cytotoxicity against human A253 cells after 96 hrs by SRB assay; assay type: functional, cell-based; procedure, shortened: as §1
A2780 = assay: Cytotoxicity against human A2780 cells after 96 hrs by SRB assay; assay type: functional, cell-based; procedure, shortened: as §1
A549 = assay: Cytotoxicity against human A549 cells after 96 hrs by SRB assay; assay type: functional, cell-based; procedure, shortened: as §1
DLD-1 = assay: Cytotoxicity against human DLD1 cells after 96 hrs by SRB assay; assay type: functional, cell-based; procedure, shortened: as §1
MCF7 = assay: Cytotoxicity against human MCF7 cells after 96 hrs by SRB assay; assay type: functional, cell-based; procedure, shortened: as §1
NIH3T3 = assay: Cytotoxicity against mouse NIH/3T3 cells after 96 hrs by SRB assay; assay type: cell-based; procedure, shortened: as §1
518A2 = assay: Induction of apoptosis in human 518A2 cells after 24 to 48 hrs by DNA laddering assay; assay type: functional, cell-based
Procedure, shortened: (§2)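 About 1×10^6 cells were grown in 25 cm2 flasks to 80% and exposed to compound-loaded medium for 24–48 h, with blank medium as control. Cells were collected from the supernatant (300 g, 4 °C), washed in PBS and lysed. Lysates were digested with RNase for 2 h at 37 °C, then with proteinase K for 12 h at 50 °C. DNA was run on agarose gel electrophoresis ([…], 2 h).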

8505C [4] = assay: Induction of apoptosis in human 8505C cells after 24 to 48 hrs by DNA laddering assay; assay type: functional, cell-based; procedure, shortened: as §2

SMILES	IC50 [1] [µmol]	IC50 (8505C [2]) [µmol]	IC50 [3] [µmol]	IC50 (A2780) [µmol]	IC50 (A549) [µmol]	IC50 (DLD-1) [µmol]	IC50 (MCF7) [µmol]	IC50 (NIH3T3) [µmol]	Activity (518A2)	Activity (8505C [4])
COC(=O)[C@]12CC[C@@H](C)[C@@](C)(O)[C@H]1C1=CC[C@@H]3[C@@]4(C)C[C@@H](O)[C@H](OC(=O)CCl)C(C)(C)[C@@H]4CC[C@@]3(C)[C@]1(C)CC2	5.5	7.5	4.1	4.1	10	6	6.9	4.2	Active	Active
CC(=O)O[C@@H]1C[C@]2(C)[C@H]3CC=C4[C@H]5[C@](C(=O)O)(CC[C@@H](C)[C@@]5(C)O)CC[C@@]4(C)[C@]3(C)CC[C@H]2C(C)(C)[C@H]1O	> 30	> 30	> 30	24.3	> 30	> 30	25.3	> 30	Active	Active
COC(=O)[C@]12CC[C@@H](C)[C@@](C)(O)[C@H]1C1=CC[C@@H]3[C@@]4(C)CC(=O)[C@H](OC(C)=O)C(C)(C)[C@@H]4CC[C@@]3(C)[C@]1(C)CC2	5.6	7	6.7	4.4	7.8	13.5	8.2	6.7	Active	Active
CC(=O)O[C@@H]1C[C@]2(C)[C@H]3CC=C4[C@H]5[C@](C(=O)O)(CC[C@@H](C)[C@@]5(C)O)CC[C@@]4(C)[C@]3(C)CC[C@H]2C(C)(C)[C@H]1OC(C)=O	> 30	> 30	27.3	17.6	> 30	> 30	20.4	32.3	Active	Active
COC(=O)[C@]12CC[C@@H](C)[C@@](C)(O)[C@H]1C1=CC[C@@H]3[C@@]4(C)C[C@@H](O)C(=O)C(C)(C)[C@@H]4CC[C@@]3(C)[C@]1(C)CC2	8.9	12.9	6.8	4.9	11.8	18	9.4	7.7	Active	Active
COC(=O)[C@]12CC[C@@H](C)[C@@](C)(O)[C@H]1C1=CC[C@@H]3[C@@]4(C)C=C(O)C(=O)C(C)(C)[C@@H]4CC[C@@]3(C)[C@]1(C)CC2	17.2	25	> 30	> 30	> 30	> 30	26	> 30	Active	Active
COC(=O)[C@]12CC[C@@H](C)[C@@](C)(O)[C@H]1C1=CC[C@@H]3[C@@]4(C)CC(=O)[C@H](O)C(C)(C)[C@@H]4CC[C@@]3(C)[C@]1(C)CC2	> 30	> 30	–	17.8	–	> 30	28.7	19.2	Active	Active
COC(=O)[C@]12CC[C@@H](C)[C@@](C)(O)[C@H]1C1=CC[C@@H]3[C@@]4(C)C[C@@H](OC(C)=O)C(=O)C(C)(C)[C@@H]4CC[C@@]3(C)[C@]1(C)CC2	28.9	> 30	18.5	9	31.3	28.2	14.8	25.1	Active	Active
